Data from ChEMBL document CHEMBL5653622 (Oncotarget, 2016).
The source made the active and inactive calls. No cut-off for these calls is given here.

Experiments:
[1] = Cmax in BALB/C mouse plasma at 10 mg/kg, po by LC/MS-MS analysis; format: ADME, organism-based
Procedure, shortened: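 Female BALB/c mice received a single 10mg/kg bolus i.v. or p.o. Plasma (and spleen homogenate) extracted with methanol containing internal standards. Concentrations were measured by LC/MS-MS and PK parameters calculated with modelling software.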

[2] = biological target: Dual specificity mitogen-activated protein kinase kinase 2 (Homo sapiens) (UniProt P36507); assay: Inhibition of human MKK2 assessed as remaining activity at 10 uM in presence of ATP by radiometric kinase assay relative to control
[3] = biological target: Mitogen-activated protein kinase 1 (Homo sapiens) (UniProt P28482); assay: Inhibition of human ERK2 assessed as remaining activity at 10 uM in presence of ATP by radiometric kinase assay relative to control
[4] = biological target: Mitogen-activated protein kinase 11 (Homo sapiens) (UniProt Q15759); assay: Inhibition of human p38b MAPK assessed as remaining activity at 10 uM in presence of ATP by radiometric kinase assay relative to control
[5] = biological target: Mitogen-activated protein kinase 12 (Homo sapiens) (UniProt P53778); assay: Inhibition of human p38g MAPK assessed as remaining activity at 10 uM in presence of ATP by radiometric kinase assay relative to control
[6] = biological target: Protein kinase C zeta type (Homo sapiens) (UniProt Q05513); assay: Inhibition of human PKCz assessed as remaining activity at 10 uM in presence of ATP by radiometric kinase assay relative to control
[7] = biological target: Serine/threonine-protein kinase 33 (Homo sapiens) (UniProt Q9BYT3); assay: Inhibition of human STK33 assessed as remaining activity at 10 uM in presence of ATP by radiometric kinase assay relative to control
[8] = biological target: Calcium/calmodulin-dependent protein kinase type 1 (Homo sapiens) (UniProt Q14012); assay: Inhibition of human CAMK1 assessed as remaining activity at 10 uM in presence of ATP by radiometric kinase assay relative to control
[9] = biological target: Aurora kinase B (Homo sapiens) (UniProt Q96GD4); assay: Inhibition of human AuroraB assessed as remaining activity at 10 uM in presence of ATP by radiometric kinase assay relative to control
[10] = biological target: Serine/threonine-protein kinase Nek2 (Homo sapiens) (UniProt P51955); assay: Inhibition of human NEK2a assessed as remaining activity at 10 uM in presence of ATP by radiometric kinase assay relative to control
[11] = biological target: Dual specificity protein kinase CLK2 (Homo sapiens, UniProt P49760); assay: Inhibition of human CLK2 assessed as remaining activity at 10 uM in presence of ATP by radiometric kinase assay relative to control
[12] = biological target: Serine/threonine-protein kinase PAK 2 (Homo sapiens) (UniProt Q13177); assay: Inhibition of human PAK2 assessed as remaining activity at 10 uM in presence of ATP by radiometric kinase assay relative to control
[13] = biological target: Misshapen-like kinase 1 (Homo sapiens) (UniProt Q8N4C8); assay: Inhibition of human MINK1 assessed as remaining activity at 10 uM in presence of ATP by radiometric kinase assay relative to control
[14] = biological target: Dual specificity testis-specific protein kinase 1 (Homo sapiens) (UniProt Q15569); assay: Inhibition of human TESK1 assessed as remaining activity at 10 uM in presence of ATP by radiometric kinase assay relative to control
[15] = biological target: Casein kinase I (Homo sapiens) (UniProt Q9HCP0+P78368+P48730+P49674+P48729); assay: Inhibition of human CK1 assessed as remaining activity at 10 uM in presence of ATP by radiometric kinase assay relative to control; format: protein assay
[16] = biological target: Tyrosine-protein kinase BTK (Homo sapiens) (UniProt Q06187); assay: Inhibition of human BTK assessed as remaining activity at 10 uM in presence of ATP by radiometric kinase assay relative to control
[17] = biological target: Tyrosine-protein kinase JAK2 (Homo sapiens) (UniProt O60674); assay: Inhibition of human JAK2 assessed as remaining activity at 10 uM in presence of ATP by radiometric kinase assay relative to control
[18] = biological target: Tyrosine-protein kinase ZAP-70 (Homo sapiens) (UniProt P43403); assay: Inhibition of human ZAP70 assessed as remaining activity at 10 uM in presence of ATP by radiometric kinase assay relative to control
[19] = biological target: Protein-tyrosine kinase 6 (Homo sapiens) (UniProt Q13882); assay: Inhibition of human BRK assessed as remaining activity at 10 uM in presence of ATP by radiometric kinase assay relative to control
[20] = biological target: Ephrin type-A receptor 4 (Homo sapiens) (UniProt P54764); assay: Inhibition of human EPH-A4 assessed as remaining activity at 10 uM in presence of ATP by radiometric kinase assay relative to control
[21] = biological target: Ephrin type-B receptor 1 (Homo sapiens) (UniProt P54762); assay: Inhibition of human EPH-B1 assessed as remaining activity at 10 uM in presence of ATP by radiometric kinase assay relative to control
[22] = biological target: Interleukin-1 receptor-associated kinase 4 (Homo sapiens) (UniProt Q9NWZ3); assay: Inhibition of human IRAK4 assessed as remaining activity at 10 uM in presence of ATP by radiometric kinase assay relative to control
[23] = biological target: Dual specificity protein kinase TTK (Homo sapiens) (UniProt P33981); assay: Inhibition of human TTK assessed as remaining activity at 10 uM in presence of ATP by radiometric kinase assay relative to control
[24] = biological target: Serine/threonine-protein kinase 16 (Homo sapiens) (UniProt O75716); assay: Inhibition of human MPSK1 assessed as remaining activity at 10 uM in presence of ATP by radiometric kinase assay relative to control
[25] = biological target: Ribosomal protein S6 kinase alpha-1 (Homo sapiens, UniProt Q15418); assay: Inhibition of human RSK1 at 10 uM in presence of ATP by radiometric kinase assay relative to control
[26] = biological target: MAP/microtubule affinity-regulating kinase 3 (Homo sapiens, UniProt P27448); assay: Inhibition of human MARK3 by FRET based Z-LYTE kinase assay
[27] = biological target: AMP-activated protein kinase (AMPK) alpha-1/beta-1/gamma-1 (Homo sapiens, UniProt P54619+Q13131+Q9Y478); assay: Inhibition of AMPK alpha1/beta1/gamma1 (unknown origin) by FRET based Z-LYTE kinase assay; format: protein-complex assay
[28] = test system: SW-620; assay: Induction of apoptosis in human SW620 cells assessed as increased in cleaved PARP in presence of gemcitabine by Western blotting analysis; format: functional, cell-based
[29] = AUC (0 to t) in BALB/C mouse spleen at 10 mg/kg, iv by LC/MS-MS analysis; format: ADME, organism-based
[30] = Plasma protein binding in nude mouse at 10 uM; format: ADME, cell-free
[31] = Toxicity in CRTac:Ncr-Fox1 mouse xenografted with human HT-29 cells assessed as body weight at 150 mg/kg, po administered for 10 days in presence of irinotecan relative to control; format: organism-based; conditions: in vivo, 240 h, time 10 day

Sequence of Dual specificity protein kinase CLK2 (P49760 whole entry, looked up): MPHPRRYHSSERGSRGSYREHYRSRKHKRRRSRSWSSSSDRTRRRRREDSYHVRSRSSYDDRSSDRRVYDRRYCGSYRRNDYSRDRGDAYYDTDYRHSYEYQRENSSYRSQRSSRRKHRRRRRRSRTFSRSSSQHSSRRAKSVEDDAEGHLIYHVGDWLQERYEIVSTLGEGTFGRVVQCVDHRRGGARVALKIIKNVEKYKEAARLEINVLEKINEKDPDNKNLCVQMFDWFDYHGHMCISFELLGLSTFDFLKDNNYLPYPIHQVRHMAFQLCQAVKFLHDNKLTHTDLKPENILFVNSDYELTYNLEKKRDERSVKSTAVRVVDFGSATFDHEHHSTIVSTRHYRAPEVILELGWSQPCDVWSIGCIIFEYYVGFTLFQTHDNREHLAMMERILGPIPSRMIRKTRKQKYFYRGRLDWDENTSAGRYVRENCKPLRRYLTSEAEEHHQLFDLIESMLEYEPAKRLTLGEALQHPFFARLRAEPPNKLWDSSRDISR
Sequence of Mitogen-activated protein kinase 1 (Homo sapiens) (P28482 whole entry): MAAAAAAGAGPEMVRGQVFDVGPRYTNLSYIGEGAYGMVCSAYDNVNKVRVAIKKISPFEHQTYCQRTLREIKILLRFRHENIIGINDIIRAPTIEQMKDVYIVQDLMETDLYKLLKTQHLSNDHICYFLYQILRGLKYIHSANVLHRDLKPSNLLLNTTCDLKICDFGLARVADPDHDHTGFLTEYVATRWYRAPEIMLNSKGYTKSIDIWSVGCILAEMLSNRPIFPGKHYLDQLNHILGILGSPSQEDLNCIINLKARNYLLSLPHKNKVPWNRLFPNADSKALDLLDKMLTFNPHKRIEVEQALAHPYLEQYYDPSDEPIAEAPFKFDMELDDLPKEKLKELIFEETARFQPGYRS
Sequence of Serine/threonine-protein kinase 16 (Homo sapiens) (O75716 whole entry): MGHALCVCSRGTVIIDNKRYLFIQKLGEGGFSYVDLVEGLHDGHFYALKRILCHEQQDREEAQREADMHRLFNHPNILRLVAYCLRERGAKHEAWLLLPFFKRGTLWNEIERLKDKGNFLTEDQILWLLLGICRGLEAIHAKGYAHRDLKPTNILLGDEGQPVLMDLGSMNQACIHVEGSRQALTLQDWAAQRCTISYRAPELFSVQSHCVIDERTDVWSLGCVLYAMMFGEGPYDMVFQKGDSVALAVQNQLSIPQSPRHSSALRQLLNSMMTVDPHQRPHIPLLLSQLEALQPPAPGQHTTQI
Sequence of Calcium/calmodulin-dependent protein kinase type 1 (Homo sapiens) (Q14012 whole entry, looked up): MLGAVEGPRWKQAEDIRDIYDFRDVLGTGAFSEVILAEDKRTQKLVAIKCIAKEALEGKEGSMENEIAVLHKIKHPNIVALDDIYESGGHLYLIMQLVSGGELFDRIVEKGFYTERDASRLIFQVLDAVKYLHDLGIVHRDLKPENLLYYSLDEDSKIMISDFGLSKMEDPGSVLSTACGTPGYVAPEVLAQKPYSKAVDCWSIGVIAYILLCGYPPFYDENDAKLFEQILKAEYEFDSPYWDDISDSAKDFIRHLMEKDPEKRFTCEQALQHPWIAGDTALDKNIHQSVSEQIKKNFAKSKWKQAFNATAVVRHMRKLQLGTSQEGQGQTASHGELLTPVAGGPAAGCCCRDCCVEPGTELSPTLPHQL
Sequence of Misshapen-like kinase 1 (Homo sapiens) (Q8N4C8 whole entry, looked up): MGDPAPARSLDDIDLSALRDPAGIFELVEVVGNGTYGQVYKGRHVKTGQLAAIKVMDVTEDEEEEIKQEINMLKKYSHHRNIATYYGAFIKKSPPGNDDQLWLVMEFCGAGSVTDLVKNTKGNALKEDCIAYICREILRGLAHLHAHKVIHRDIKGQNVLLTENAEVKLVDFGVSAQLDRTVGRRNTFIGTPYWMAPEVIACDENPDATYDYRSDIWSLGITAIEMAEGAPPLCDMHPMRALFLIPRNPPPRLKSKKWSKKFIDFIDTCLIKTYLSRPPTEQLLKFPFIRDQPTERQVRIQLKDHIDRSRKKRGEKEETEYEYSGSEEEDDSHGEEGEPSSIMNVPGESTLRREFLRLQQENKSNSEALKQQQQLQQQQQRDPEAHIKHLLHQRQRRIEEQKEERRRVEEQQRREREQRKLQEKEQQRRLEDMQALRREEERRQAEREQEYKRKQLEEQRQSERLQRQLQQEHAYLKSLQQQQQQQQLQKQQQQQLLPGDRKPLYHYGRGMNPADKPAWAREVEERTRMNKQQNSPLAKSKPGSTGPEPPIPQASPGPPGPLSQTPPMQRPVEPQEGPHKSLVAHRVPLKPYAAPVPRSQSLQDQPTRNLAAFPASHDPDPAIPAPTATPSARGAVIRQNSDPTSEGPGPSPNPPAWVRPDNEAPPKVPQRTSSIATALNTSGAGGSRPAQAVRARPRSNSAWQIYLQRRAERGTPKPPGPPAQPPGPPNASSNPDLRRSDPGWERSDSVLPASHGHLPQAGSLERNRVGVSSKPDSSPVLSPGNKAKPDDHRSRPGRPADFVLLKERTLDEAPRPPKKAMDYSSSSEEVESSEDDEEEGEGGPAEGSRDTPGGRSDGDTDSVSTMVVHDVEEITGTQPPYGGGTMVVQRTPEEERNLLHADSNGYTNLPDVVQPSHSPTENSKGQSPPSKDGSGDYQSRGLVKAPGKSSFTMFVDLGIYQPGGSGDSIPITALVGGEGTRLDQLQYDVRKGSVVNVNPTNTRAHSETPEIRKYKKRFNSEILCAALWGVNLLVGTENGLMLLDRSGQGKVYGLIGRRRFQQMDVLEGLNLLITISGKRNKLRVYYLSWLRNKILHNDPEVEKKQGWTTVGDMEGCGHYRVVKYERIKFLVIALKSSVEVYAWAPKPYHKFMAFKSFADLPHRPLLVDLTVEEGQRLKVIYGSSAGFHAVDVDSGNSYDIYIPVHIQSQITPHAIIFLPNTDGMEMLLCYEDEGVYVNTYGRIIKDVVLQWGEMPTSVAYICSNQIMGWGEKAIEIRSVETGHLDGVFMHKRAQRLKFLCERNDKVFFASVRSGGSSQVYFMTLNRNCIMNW
Sequence of Dual specificity mitogen-activated protein kinase kinase 2 (Homo sapiens) (P36507 whole entry): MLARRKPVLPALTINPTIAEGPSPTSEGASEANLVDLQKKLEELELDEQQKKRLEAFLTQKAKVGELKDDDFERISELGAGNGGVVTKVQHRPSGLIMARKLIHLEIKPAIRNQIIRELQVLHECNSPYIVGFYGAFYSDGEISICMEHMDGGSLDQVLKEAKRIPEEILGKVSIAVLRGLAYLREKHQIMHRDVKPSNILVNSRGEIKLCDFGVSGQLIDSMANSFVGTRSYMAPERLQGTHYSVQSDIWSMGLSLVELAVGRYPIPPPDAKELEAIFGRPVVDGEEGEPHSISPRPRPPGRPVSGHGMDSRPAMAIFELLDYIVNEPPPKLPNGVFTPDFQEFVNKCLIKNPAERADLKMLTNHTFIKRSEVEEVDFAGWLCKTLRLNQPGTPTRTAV
Sequence of Aurora kinase B (Homo sapiens) (Q96GD4 whole entry): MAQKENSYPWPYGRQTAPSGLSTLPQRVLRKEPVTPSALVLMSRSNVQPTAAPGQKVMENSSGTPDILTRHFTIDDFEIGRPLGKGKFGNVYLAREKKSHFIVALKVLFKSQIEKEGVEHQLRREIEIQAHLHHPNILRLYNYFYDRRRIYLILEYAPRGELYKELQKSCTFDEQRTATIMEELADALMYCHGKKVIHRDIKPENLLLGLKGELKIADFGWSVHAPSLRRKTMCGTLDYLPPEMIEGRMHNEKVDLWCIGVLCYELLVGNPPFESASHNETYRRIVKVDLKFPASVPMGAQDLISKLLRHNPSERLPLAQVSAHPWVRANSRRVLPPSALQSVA
Sequence of Ephrin type-B receptor 1 (Homo sapiens) (P54762 whole entry): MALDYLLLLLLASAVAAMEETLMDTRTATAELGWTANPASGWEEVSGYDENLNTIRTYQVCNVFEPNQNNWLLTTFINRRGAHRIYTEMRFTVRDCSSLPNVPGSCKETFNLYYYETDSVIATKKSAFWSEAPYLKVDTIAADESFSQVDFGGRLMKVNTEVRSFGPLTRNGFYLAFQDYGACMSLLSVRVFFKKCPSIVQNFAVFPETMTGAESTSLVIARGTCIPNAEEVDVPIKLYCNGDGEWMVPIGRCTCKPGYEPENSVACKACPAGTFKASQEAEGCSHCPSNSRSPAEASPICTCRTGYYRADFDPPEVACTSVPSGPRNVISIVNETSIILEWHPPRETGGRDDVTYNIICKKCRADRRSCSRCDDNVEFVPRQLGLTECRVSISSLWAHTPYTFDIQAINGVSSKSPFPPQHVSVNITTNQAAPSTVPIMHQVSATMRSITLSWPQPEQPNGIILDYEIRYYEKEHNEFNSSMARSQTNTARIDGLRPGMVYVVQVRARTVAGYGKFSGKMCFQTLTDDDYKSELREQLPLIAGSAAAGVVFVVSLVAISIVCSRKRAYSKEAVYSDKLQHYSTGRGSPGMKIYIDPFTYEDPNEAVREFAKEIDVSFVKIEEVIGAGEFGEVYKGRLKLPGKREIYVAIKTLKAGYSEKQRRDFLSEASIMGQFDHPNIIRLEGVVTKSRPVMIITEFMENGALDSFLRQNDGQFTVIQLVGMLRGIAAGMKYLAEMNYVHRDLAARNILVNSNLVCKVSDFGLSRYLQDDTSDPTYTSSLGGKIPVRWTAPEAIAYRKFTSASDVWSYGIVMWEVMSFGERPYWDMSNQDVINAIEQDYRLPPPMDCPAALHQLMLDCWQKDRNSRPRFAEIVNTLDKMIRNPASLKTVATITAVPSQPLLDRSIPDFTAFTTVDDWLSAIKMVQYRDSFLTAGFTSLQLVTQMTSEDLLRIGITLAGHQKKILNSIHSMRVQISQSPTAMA
Sequence of Mitogen-activated protein kinase 12 (Homo sapiens) (P53778 whole entry): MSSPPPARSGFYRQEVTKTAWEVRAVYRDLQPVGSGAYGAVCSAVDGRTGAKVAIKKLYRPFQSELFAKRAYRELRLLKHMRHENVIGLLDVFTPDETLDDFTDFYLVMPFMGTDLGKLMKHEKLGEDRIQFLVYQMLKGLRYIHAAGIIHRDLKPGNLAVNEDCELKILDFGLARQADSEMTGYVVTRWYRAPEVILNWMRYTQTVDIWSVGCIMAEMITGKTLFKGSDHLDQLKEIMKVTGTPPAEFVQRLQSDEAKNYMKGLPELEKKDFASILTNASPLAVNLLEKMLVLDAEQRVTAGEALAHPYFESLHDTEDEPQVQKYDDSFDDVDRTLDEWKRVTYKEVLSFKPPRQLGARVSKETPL

Cmax [1]: 1.62 µM
Activity [2]: 61%
Activity [3]: 98%
Activity [4]: 90%
Activity [5]: 95%
Activity [6]: 92%
Activity [7]: 39%
Activity [8]: 69%
Activity [9]: 26%
Activity [10]: 96%
Activity [11]: 6%
Activity [12]: 96%
Activity [13]: 44%
Activity [14]: 101%
Activity [15]: 85%
Activity [16]: 72%
Activity [17]: 37%
Activity [18]: 93%
Activity [19]: 108%
Activity [20]: 71%
Activity [21]: 111%
Activity [22]: 73%
Activity [23]: 36%
Activity [24]: 122%
inhibition [25]: 93%
IC50 [26]: 0.698 µM
IC50 [27]: 2.97 µM
AUC(0-t) [29]: 262 µM·h
PPB [30]: 75.6%
Structure (SMILES): N#Cc1cnc(Nc2cc(NC[C@H]3CNCCO3)c(C(F)(F)F)cn2)cn1 [SRA-737]
Activity [28]: Active
Activity [31]: 98%
